Experimental data from paper PMC9110138 (Biomedicine & Pharmacotherapy, 2022).

Experiments:
[1] = test system: SARS-CoV-2 pseudoparticles; conditions: cited from earlier work
human recombinant CYP3A4 = human recombinant CYP3A4 (Homo sapiens, UniProt P08684); conditions: microsomal and recombinant enzyme experiments; cited from earlier work
SARS-CoV-2 = conditions: cited from earlier work; for effect on viral replication in Calu-3 cells: infected with SARS-CoV-2 at MOI 0.001 for 90 min
HSA = conditions: previous investigation; cited from earlier work
[2] = test system: human intestinal epithelial cells; conditions: up to 50 μM, 24 h cytotoxicity assays; cited from earlier work
PHHs = conditions: up to 50 μM, 24 h cytotoxicity assays; cited from earlier work
[3] = canavanine, replacing arginine in P2 and P4; cited from earlier work
CYP2D6 = CYP2D6 (Homo sapiens, UniProt P10635); test: Fluorometric CYP2D6 assay in human hepatic microsomes; format: in vitro ADME; conditions: MI-1851 50 µM; quinidine 3 µM
CYP2D6, sequence (P10635 whole entry): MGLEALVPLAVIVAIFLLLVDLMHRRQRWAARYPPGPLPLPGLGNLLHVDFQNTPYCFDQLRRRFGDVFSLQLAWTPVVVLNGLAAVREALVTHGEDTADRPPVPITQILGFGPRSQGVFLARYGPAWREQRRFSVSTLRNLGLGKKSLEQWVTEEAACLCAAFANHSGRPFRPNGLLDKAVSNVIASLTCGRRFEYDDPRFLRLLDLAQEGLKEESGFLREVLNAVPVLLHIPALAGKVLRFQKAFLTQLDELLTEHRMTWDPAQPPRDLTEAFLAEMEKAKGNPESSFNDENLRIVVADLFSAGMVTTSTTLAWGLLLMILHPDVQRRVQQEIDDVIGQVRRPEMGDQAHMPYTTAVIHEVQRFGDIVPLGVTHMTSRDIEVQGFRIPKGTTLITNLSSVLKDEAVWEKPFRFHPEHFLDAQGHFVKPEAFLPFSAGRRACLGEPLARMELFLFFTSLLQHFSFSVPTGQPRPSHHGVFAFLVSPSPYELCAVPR
How it was run: (§1)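 Human hepatic microsomes were mixed with assay buffer and NADPH-generating system. They were preincubated 15 min at 37 °C with test compound (added solutions 0–250 µM), reference inhibitor or buffer-only background control. A fluorogenic substrate/NADP+ mixture followed, with final protein 10 µg/well. Fluorescence ex/em was 406/468 nm (CYP1A2), 415/502 nm (CYP2C9) and 390/468 nm (CYP2D6). Results are substrate RFU% as mean ± SEM, n = 3 or 4.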

CYP2C9 = CYP2C9 (Homo sapiens, UniProt P11712); test: Fluorometric CYP2C9 assay in human hepatic microsomes; format: in vitro ADME; conditions: MI-1851 50 µM; tienilic acid 60 µM
CYP2C9, sequence (P11712 whole entry): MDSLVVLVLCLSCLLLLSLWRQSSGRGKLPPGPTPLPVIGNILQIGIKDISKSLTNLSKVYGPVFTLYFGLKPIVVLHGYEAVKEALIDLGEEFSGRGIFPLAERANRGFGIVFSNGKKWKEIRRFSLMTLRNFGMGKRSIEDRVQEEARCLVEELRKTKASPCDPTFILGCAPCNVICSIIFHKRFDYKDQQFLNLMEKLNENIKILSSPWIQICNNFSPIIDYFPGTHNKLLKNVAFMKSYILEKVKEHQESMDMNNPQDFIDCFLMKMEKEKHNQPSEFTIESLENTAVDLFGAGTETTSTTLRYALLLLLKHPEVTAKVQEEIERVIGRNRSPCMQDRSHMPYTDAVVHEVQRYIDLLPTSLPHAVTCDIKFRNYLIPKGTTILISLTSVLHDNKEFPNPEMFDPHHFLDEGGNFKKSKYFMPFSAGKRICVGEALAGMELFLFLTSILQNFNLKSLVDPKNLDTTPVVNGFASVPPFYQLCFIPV
How it was run: as §1

CYP1A2 [4] = target: T1, CYP1A2 (Homo sapiens, UniProt P05177); test: Fluorometric CYP1A2 assay in human hepatic microsomes; format: in vitro ADME; conditions: MI-1851 50 µM; α-naphthoflavone 6 µM
T1 sequence (P05177 1-516): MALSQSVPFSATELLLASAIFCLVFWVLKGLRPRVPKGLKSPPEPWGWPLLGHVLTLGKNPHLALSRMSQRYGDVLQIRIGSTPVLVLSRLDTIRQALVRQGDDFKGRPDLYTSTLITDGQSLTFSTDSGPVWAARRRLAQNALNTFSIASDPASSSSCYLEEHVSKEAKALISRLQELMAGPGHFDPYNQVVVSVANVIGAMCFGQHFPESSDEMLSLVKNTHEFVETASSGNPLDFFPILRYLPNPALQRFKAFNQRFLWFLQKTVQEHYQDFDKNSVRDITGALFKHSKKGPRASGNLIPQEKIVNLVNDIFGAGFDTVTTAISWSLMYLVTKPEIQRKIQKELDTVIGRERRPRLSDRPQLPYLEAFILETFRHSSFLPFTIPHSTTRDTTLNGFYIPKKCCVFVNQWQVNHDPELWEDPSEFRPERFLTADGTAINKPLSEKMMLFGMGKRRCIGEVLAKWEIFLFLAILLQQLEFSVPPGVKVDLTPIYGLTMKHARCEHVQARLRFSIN
How it was run: as §1

CYP1A2 [5] = target: T1, CYP1A2; test: CYP1A2 luminescent P450-Glo assay in PHHs; format: cell-based; conditions: 2 h; MI-1851 10, 20, 50 and 100 µM; α-naphthoflavone 10 µM
How it was run: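 Cryopreserved primary human hepatocytes were thawed in recovery medium and plated for 6 h in medium with 5% FBS. They were then kept FBS-free on collagen-coated membrane inserts at 37 °C, 5% CO2. Cells were washed in serum-free medium and exposed 2 h to test compound (0–100 µM; freshly diluted from 10 mM DMSO stock). CYP1A2 was read by P450-Glo with luciferin 1A2. Groups were compared by one-way ANOVA/Tukey.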

human recombinant CYP3A4, sequence (P08684 whole entry): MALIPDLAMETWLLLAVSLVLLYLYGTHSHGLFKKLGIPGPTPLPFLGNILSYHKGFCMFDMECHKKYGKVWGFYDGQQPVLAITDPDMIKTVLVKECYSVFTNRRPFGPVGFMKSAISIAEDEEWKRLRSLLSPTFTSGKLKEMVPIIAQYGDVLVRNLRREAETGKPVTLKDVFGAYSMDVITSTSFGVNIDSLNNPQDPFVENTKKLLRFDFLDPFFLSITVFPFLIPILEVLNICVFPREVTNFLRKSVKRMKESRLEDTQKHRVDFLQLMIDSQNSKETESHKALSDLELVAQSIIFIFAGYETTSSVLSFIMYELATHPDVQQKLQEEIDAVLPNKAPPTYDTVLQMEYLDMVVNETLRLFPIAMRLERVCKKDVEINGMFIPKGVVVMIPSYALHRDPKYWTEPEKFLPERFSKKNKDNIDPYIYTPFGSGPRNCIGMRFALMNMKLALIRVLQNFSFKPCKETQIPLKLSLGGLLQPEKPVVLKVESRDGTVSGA

Molecule: CCOC(=O)[C@H]1O[C@@H]1C(=O)N[C@@H](CC(C)C)C(=O)NCCC(C)C [E64d]
- effect on infection with SARS-CoV-2 pseudoparticles [1]: could decrease infection

Molecule: N=C(N)c1cccc(C[C@H](NS(=O)(=O)c2cccc(-c3ccc(Cl)cc3Cl)c2)C(=O)N2CCC(CCN)CC2)c1.O=C(O)C(F)(F)F.O=C(O)C(F)(F)F [MI-432]
- inhibition of CYP3A4 (human recombinant CYP3A4): potent inhibitors of CYP3A4 at the nanomolar or low micromolar range
- effect on viral titers in human airway epithelial Calu-3 cells (SARS-CoV-2): efficiently reduced
- effect on viral replication in Calu-3 cells (SARS-CoV-2): inhibit viral replication
- interactions with HSA (HSA): no or only weak interactions

Molecule: COc1ccc(-c2cccc(S(=O)(=O)N[C@@H](Cc3cccc(C(=N)N)c3)C(=O)N3CCN(C(=O)NC4CCCCC4)CC3)c2)c(OC)c1 [MI-1900]
- inhibition of CYP3A4 (human recombinant CYP3A4): potent inhibitors of CYP3A4 at the nanomolar or low micromolar range
- effect on viral titers in human airway epithelial Calu-3 cells (SARS-CoV-2): efficiently reduced
- effect on viral replication in Calu-3 cells (SARS-CoV-2): inhibit viral replication
- damage to human intestinal epithelial cells [2]: did not cause damage
- damage to PHHs (PHHs): did not cause damage
- interactions with HSA (HSA): no or only weak interactions

Molecule: N=C(N)NOCC[C@H](N)C(=O)O [canavanine]
- pKa [3]: 7.04

Molecule: C=C[C@H]1C[N@@]2CC[C@H]1C[C@@H]2[C@@H](O)c1ccnc2ccc(OC)cc12 [quinidine]
- effect on human microsomal CYP2D6 activity (CYP2D6): significant inhibition

Molecule: O=C(O)COc1ccc(C(=O)c2cccs2)c(Cl)c1Cl [tienilic acid]
- effect on human microsomal CYP2C9 activity (CYP2C9): significant inhibition

Molecule: O=c1cc(-c2ccccc2)oc2c1ccc1ccccc12 [α-naphthoflavone]
- effect on human microsomal CYP1A2 activity (CYP1A2 [4]): significant inhibition
- effect on CYP1A2 activity in PHHs (CYP1A2 [5]): significant inhibitory effects

Molecule: aprotinin
- effect on virus replication in vitro (SARS-CoV-2; 10 µM, 48 h post infection): decreased the virus replication
- effect on viral replication in Calu-3 cells (SARS-CoV-2): inhibit viral replication
